Measured values gathered from unrelated publications.
Protocols differ between the studies behind these lines.
Target: Serine/threonine-protein kinase VRK2 (VRK2, Homo sapiens, UniProt Q86Y07)

`Cc1cc(NC(=O)c2cccc3cc(-c4cccc5[nH]nc(N)c45)ccc23)ccc1F` gave an activity vs control of 89% (enzyme activity, inhibitor; 0.1 µM).
`CO[C@@H](C)c1c(Nc2ccc([C@H](N(C)C(=O)C3CCS(=O)(=O)CC3)C(F)(F)F)cc2)cnc2cc(Cl)nn12` has a remaining binding of 100% (cell-free assay, competition with immobilised ligand; 1 µM).
`CC(C)(C)c1nc(-c2cccc(NS(=O)(=O)c3c(F)cccc3F)c2F)c(-c2ccnc(N)n2)s1` gave a remaining activity of 103% (enzyme activity, inhibitor, radiometric; 1 µM).
`O=C(O)[C@H]1[C@H](Cn2nnc3ccccc3c2=O)CC[C@@H]1C(=O)c1ccc(OCCC2CCOCC2)cc1` gave a remaining binding of 80% (cell-free assay, competition with immobilised ligand; 1 µM).
`Cn1c2c(c3ccc(Cl)c(Cl)c31)C(C#N)C1(CCOCC1)NC2=O` (centres unmarked) gave a ΔTm of 0 °C (thermal stability, DSF; 10 µM).
`CN(C)CC#Cc1ccc(OCCCc2sc(N3CCc4cccc(C(=O)Nc5nc6ccccc6s5)c4C3)nc2C(=O)O)c(F)c1` gave a remaining binding of 100% (cell-free assay, competition with immobilised ligand; 1 µM).
For `CCN(CC)c1ccc(C2=NNC(=O)CC2C)cc1[N+](=O)[O-]` (centres unmarked), the remaining activity was 95% (enzyme activity, inhibitor; 10 µM).
`Cc1cnc(NC2CCOCC2)nc1-n1cnc(C(=O)NC(CN)c2cc(F)cc(Cl)c2)c1` (centres unmarked) gave a remaining activity of 99% (enzyme activity, inhibitor, radiometric; 1 µM).
`N#Cc1ccc(Nc2ccc3[nH]c(=O)[nH]c3c2)c(Cl)c1` gave a remaining binding of 100% (cell-free assay, competition with immobilised ligand; 1 µM).
With `CCN1CCC2(CC1)NC(=O)c1c(c3ccc(Cl)c(Cl)c3n1C)C2C#N` (racemic) the ΔTm was 0.1 °C (thermal stability, DSF; 10 µM).
The remaining binding of `c1ccc(N2CCN(Cc3nc4ccccc4[nH]3)CC2)nc1` is reported as 100% (binding, competition with immobilised ligand; 1 µM).
With `Cn1c2c(c3ccc(Cl)c(Cl)c31)C(C#N)C1(CCCC1)NC2=O` (centres unmarked) the ΔTm was -0.2 °C (thermal stability, DSF; 10 µM).
The inhibition of `Cc1ccc(Nc2nccc(N(C)c3ccc4c(C)n(C)nc4c3)n2)cc1S(N)(=O)=O` is reported as -16% (enzyme activity, inhibitor; 0.3 µM).
With `Cc1cc(-n2nc(Cc3cc(F)cc(C(F)(F)F)c3)nc2C)ccc1C(N)=O` the remaining binding was 100% (cell-free assay, competition with immobilised ligand; 1 µM).
With `Cn1c2c(Cl)c(Cl)ccc2c2cc(N)[nH]c(=O)c21` the ΔTm was 0.3 °C (thermal stability, DSF; 10 µM).
For `Cc1ccc(C(=O)Nc2ccc(CN3CCN(C)CC3)c(C(F)(F)F)c2)cc1C#Cc1cnc2cccnn12`, the remaining activity was 74% (enzyme activity, inhibitor; 23.5 nM).
`C[C@H](NC(=O)c1cnc2n1[C@](C)(Cc1ccc(C#N)cc1)C(=O)N2c1cc(Cl)c(F)c(Cl)c1)C(=O)NC1(c2ccccn2)CC1` gave a remaining binding of 100% (cell-free assay, competition with immobilised ligand; 1 µM).
For `CNC(=O)c1cc(Oc2ccc(NC(=O)Nc3ccc(Cl)c(C(F)(F)F)c3)cc2)ccn1`, the inhibition was -15% (enzyme activity, inhibitor; 0.3 µM).
For `Cn1c2c(Cl)c(Cl)ccc2c2cn[nH]c(=O)c21`, the ΔTm was 0 °C (thermal stability, DSF; 10 µM).
For `CCN(CC)CCNC(=O)c1c(C)[nH]c(/C=C2\C(=O)Nc3ccc(F)cc32)c1C`, the inhibition was -19% (enzyme activity, inhibitor; 0.3 µM).
For `CC(C)(O)[C@H]1CC[C@H](Nc2ccc3ncc(-c4cccc(C(F)(F)F)c4)n3n2)CC1`, the remaining activity was 81.2% (enzyme activity, inhibitor; 1 µM).
For `N#CC1c2c([nH]c3c(Cl)c(Cl)ccc23)C(=O)NC12CCCCC2` (racemic), the ΔTm was -0.3 °C (thermal stability, DSF; 10 µM).
`COc1cc(Cl)c(C(=O)N[C@@H](CN[C@H]2CC[C@@H](N)CC2)Cc2ccc(C#N)cc2)cc1-c1ccc(CN[C@H](C)c2ccc(C)cc2)o1` has a remaining activity of 91% (enzyme activity, inhibitor; 1 µM).
